Published values of several laboratories.
Compare with care: the assays were run in different laboratories.
Target: Transient receptor potential cation channel subfamily M member 6 (TRPM6, Homo sapiens, UniProt Q9BX84)

Structure (SMILES)	effect on	technique	concentration	remaining binding [%]
N[C@H]1CCN(c2nccc(-c3cnn4ncccc34)n2)C1	binding		1 µM	91
O=C(NCCCN1CCOCC1)c1ccc(Nc2nccc(-c3cc4ccccc4s3)n2)cc1	binding	competition with immobilised ligand	1 µM	100
C[C@@H](c1ccc(-n2cnc3c(N)ncnc32)cc1)N1CCc2nn(C)c(Cc3ccccc3)c2C1=O	binding	competition with immobilised ligand	0.1 µM	76
CNC(=O)[C@@H]1CC[C@@H](n2c(-c3ccc4cnccc4c3)nc3ccc(C(=O)NCc4cccc(C(N)=O)c4)cc32)C1	binding	competition with immobilised ligand	1 µM	83
O=C(c1ccc(Nc2nccc(-c3cc4ccccc4s3)n2)cc1)N1CCC(N2CCCC2)CC1	binding	competition with immobilised ligand	1 µM	100
CN(C)c1nccc(-c2cnc3ncccn23)n1	binding		1 µM	75
COc1ncc2cc3ccccc3nc2c1C#N	cell-free assay	competition with immobilised ligand	5 µM	92
CC1CCCN1c1nccc(-c2cnn3ncccc23)n1 (centres unmarked)	binding		1 µM	100
CN(C)C(=O)Cn1cc(-c2nc([C@@](C)(c3ccc(-c4cnc(N)nc4)cc3)C3CC3)no2)cn1	cell-free assay	competition with immobilised ligand	1 µM	78
C[C@H]1CCN(c2nccc(-c3cnn4ncccc34)n2)C1	binding		1 µM	94
CS(=O)(=O)N1CCCC(NC(=O)[C@H](CCC2CCCCC2)NC(=O)c2ccc(CNC(=O)c3cnc4ccccn34)cc2)C1 (some centres unmarked)	cell-free assay	competition with immobilised ligand	0.1 µM	100
CN(C)c1ncc(F)c(-c2cnn3ncccc23)n1	binding		1 µM	100
N#CC1(c2ccccn2)CCN(Cc2cc(C(=O)N3CCCC3)c(=O)n3ccccc23)CC1	cell-free assay	competition with immobilised ligand	1 µM	80
COc1cnc(Nc2cccc(S(N)(=O)=O)c2)nc1N1CCN(c2ccccc2)CC1	binding	competition with immobilised ligand	1 µM	90
CN([C@@H]1CCc2c(CC(=O)O)c3cc(S(C)(=O)=O)ccc3n2C1)S(=O)(=O)c1ccc(F)cc1	cell-free assay	competition with immobilised ligand	1 µM	74
O=C(Nc1c[nH]nc1C(=O)NC1CCNCC1)c1cc(F)cc(F)c1	binding	competition with immobilised ligand	1 µM	88
Cc1c[nH]c2nccc(Oc3c(F)cc(Nc4cc(Cl)nc(N)n4)cc3F)c12	cell-free assay	competition with immobilised ligand	0.1 µM	83
Cc1cnc(Nc2ccc(C(=O)N3CCC(N4CCCC4)CC3)cc2)nc1-c1cc2ccccc2s1	binding	competition with immobilised ligand	1 µM	100
CN(CCCC(F)(F)F)c1nccc(-c2cnn3ncccc23)n1	binding		1 µM	100
Cc1nc(C2CCN(C(=O)c3ccc(OC(F)(F)F)cc3N)CC2)c2ncc(N3CCN(C)CC3)cc2n1	cell-free assay	competition with immobilised ligand	1 µM	100
